Columns and labels:
rod CNG channels = conditions: ref Molokanova et al. 1999a; cited from earlier work
[1] = molecular target: T1, α-subunit of the bovine retinal rod CNG channel (RETα) (Bos taurus, UniProt Q00194); format: biochemical; conditions: 10 μM Ni^2+; subsaturating cGMP (25 μM); steady state
T1 sequence (Q00194 1-690): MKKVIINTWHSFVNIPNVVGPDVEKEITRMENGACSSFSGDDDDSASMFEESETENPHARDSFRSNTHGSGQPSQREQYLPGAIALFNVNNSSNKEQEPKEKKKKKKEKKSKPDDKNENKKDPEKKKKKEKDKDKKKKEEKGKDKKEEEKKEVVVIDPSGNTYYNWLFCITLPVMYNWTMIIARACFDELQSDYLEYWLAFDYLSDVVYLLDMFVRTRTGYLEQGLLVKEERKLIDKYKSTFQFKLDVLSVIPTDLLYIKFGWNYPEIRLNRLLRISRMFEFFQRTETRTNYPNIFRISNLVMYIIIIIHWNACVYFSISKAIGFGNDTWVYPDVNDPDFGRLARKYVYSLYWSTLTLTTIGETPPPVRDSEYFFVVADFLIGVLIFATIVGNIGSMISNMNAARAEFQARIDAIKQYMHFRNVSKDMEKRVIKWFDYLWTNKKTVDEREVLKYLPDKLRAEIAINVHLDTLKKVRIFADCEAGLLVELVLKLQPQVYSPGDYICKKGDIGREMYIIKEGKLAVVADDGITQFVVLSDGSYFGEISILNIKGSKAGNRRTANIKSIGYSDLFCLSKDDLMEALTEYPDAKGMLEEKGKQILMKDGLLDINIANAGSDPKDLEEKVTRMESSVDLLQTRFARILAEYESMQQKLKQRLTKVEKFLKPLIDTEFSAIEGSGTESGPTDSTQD
Summary of the method: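 RETα was expressed in oocytes from 50 nl of 50 ng/μl RNA. Inside-out patches were held at −75 mV in symmetrical NaCl/EGTA/EDTA/HEPES, pH 7.5, with solution exchange within 50 ms. Current was normalized to Imax: residual current after 1 min preexposure then 2 mM cGMP, or steady-state current with compound added during 2 mM cGMP. Ki and Hill coefficient came from a modified Hill fit; τa from single-exponential fits; mean ± SEM.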

SMILES	effect on genistein's action on CNG channels (rod CNG channels)	effect of Ni^2+ on genistein inhibition [1]
Nc1ncnc2c1ncn2[C@@H]1O[C@H](COP(=O)(O)OP(=O)(O)NP(=O)(O)O)[C@@H](O)[C@H]1O [AMP-PNP]	competitive inhibitor of genistein's action on CNG channels	
[Ni+2] [Ni^2+]		only reduces genistein inhibition
O=CN/C=C/c1cc(O)ccc1O [erbstatin]	noncompetitively prevents genistein's effect on the channels	
